Data on 14 compounds can be found in PubChem BioAssay.

Each structure is given as a SMILES string. Activity calls are given as the source filed them.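 The calls were made as follows, unless noted: active = viability at or below 30% in both replicate assays; inconclusive = viability at or below 30% in just one of the two assays; inactive = the rest.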

The nature of assay [1]: SK-BR-3 cell growth inhibitors, pilot screen, 24 h, human (AID 572;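 active = viability at or below 10% of carrier control in both of two separate runs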;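 also: compound exposure lasted between 18 and 24 h rather than exactly 24 h; 100% = carrier-treated control wells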). To be noted: SK-BR-3 viability, CellTiter-Glo luminescence, at 10 µM, stronger effect = lower value. On the technique in general: In ATP-based viability assays light output follows the ATP content of the culture.
Assay [2] can be described thus: HUVEC growth inhibition – cell-based, human, primary screen (AID 575).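 Also: 100% = median of untreated cell wells with 0.1% DMSO on each plate.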 To be noted: HUVEC proliferation, CellTiter-Glo luminescence, 72 h; at 10 µM; stronger effect = lower value. A digest of the protocol: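 Test system – primary HUVEC, no more than 12 passages · Dosing – one dose, 10 µM final, 0.1% DMSO · Times – 72 h treatment at 37 °C · Measured by – ATP-based CellTiter-Glo luminescent read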

Assay [3] can be described thus: growth inhibitors of H69AR lung tumor, primary screen, human, duplicate replicates (AID 580;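 active = viability at or under a set limit in both replicates, limit being median viability minus 3 SD, cut at about 48% in these data, passing the limit was not always enough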;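 also: 100% = mean luminescence of untreated wells and 0% = no signal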). To be noted: H69AR lung tumor cells viability, ATP luminescence, 72 h; at 10 µM; stronger effect = lower value.
Assay [4] can be described thus: reversal of MRP1-mediated doxorubicin resistance, pilot screen, H69AR cells, doxorubicin co-treatment (AID 601;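 active = viability loss from added drug above about 55%, and viability with drug at most 40%, in both replicates, limit read from the data, passing the limit was not always enough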). To be noted: CellTiter-Glo, 72 h, at 10 µM; for differential viability (reversal): stronger effect = higher value.
A short description of assay [5]: 384-well plate pilot, post-Golgi transport modulator project, inhibition of yeast transport mutant growth (AID 636; in the data active = inhibition above about 31%). The following applies: absorbance 615 nm, about 18 h, stronger effect = higher value.
Assay [6] is described as follows: growth suppression of yeast trafficking mutant, preliminary HTS, modulators of trafficking downstream of Golgi apparatus project, 1536-format plate, OD 615 nm (AID 637; in the data active = inhibition above about 30%). To be noted: yeast transport mutant growth, absorbance 615 nm, 18 h; stronger effect = higher value.
[7] abbreviates: H69AR cells + 2 uM doxorubicin, measured here: viability with 2 uM doxorubicin, stronger effect = lower value.
Setting [8] is: H69AR cells, compound alone cytotoxicity.

For orientation: viability means a read-out of living cells in per cent, often relative to untreated cells. As usually defined, the inhibition is the drop in the measured response relative to a control, in per cent. For the compound `CC(=N\O)/C(CN(C)C)=N/O`, the viability in assay [1] was 97% (inactive); in assay [2], 88.7% (inactive); in assay [3], 91.5% (inactive); in assay [4] (setting [7]) it was 97.9%; in assay [4] (setting [8]), 91.5%. For the same compound, the differential viability (reversal) in assay [4] (H69AR cells + 2 uM doxorubicin) was -6.4% (inactive). The values for the inhibition in assay [5] and in assay [6] were -1.78% (inactive) and 25.6% (inactive), respectively.
As for `COC(=O)C1C2C=CC3(CN(CC4CCCO4)C(=O)C13)O2` (configuration not stated), the viability in assay [1] was 78% (inactive); in assay [2] it was 114% (inactive); in assay [3], 102% (inactive); in assay [4] (setting [7]), 111%; in assay [4] (setting [8]) it was 102%. In assay [4] (H69AR cells + 2 uM doxorubicin), the differential viability (reversal) is -9.38% (inactive). Also, the inhibition is -6.99% (inactive) in assay [5] and -0.18% (inactive) in assay [6].
As to `Cc1ccc(C2=Nc3ccccc3NC(C)(c3ccc(C)o3)C2)o1` (configuration not stated), the viability was 95% (inactive) in assay [1]; 79% (inactive) in assay [2]; 64% (inactive) in assay [3]; 74.7% in assay [4] (setting [7]); 64% in assay [4] (setting [8]). The differential viability (reversal) in assay [4] (H69AR cells + 2 uM doxorubicin) was -10.7% (inactive). The figures for the inhibition in assay [5] and in assay [6] were 3.97% (inactive) and 27.1% (inactive), respectively.
Regarding `Cn1c2c(c(=O)n(C)c1=O)C(NC(=O)C(C)(C)C)(C(F)(F)F)C(=O)N2` (configuration not stated), the viability is 105% (inactive) in assay [1]; 98.7% (inactive) in assay [2]; 90.3% (inactive) in assay [3]; 81.3% in assay [4] (setting [7]); 90.3% in assay [4] (setting [8]). Further, the differential viability (reversal) in assay [4] (H69AR cells + 2 uM doxorubicin) is 9.01% (inactive). The inhibition in assay [5] is -6.62% (inactive); in assay [6], -1.82% (inactive).
Regarding `CCCNS(=O)(=O)c1ccc(OCC(=O)Nc2ccccc2F)cc1`, the viability in assay [1] is 96.5% (inactive); in assay [2], 90.3% (inactive); in assay [3], 87.3% (inactive); in assay [4] (setting [7]), 79.1%; in assay [4] (setting [8]), 87.3%. The differential viability (reversal) in assay [4] (H69AR cells + 2 uM doxorubicin) is 8.17% (inactive). In addition, the values for the inhibition in assay [5] and in assay [6] were -4.21% (inactive) and -0.81% (inactive), respectively.
Regarding `COc1nc(C)ccc1-c1noc(-c2ccncc2)n1`, the viability in assay [1] was 101% (inactive); in assay [2] it was 86.5% (inactive); in assay [3], 95.1% (inactive); in assay [4] (setting [7]) it was 83.6%; in assay [4] (setting [8]) it was 95.1%. Further, the differential viability (reversal) in assay [4] (H69AR cells + 2 uM doxorubicin) was 11.4% (inactive). The inhibition was -8.22% (inactive) in assay [5] and 1.45% (inactive) in assay [6].
Regarding `CCOC(=O)C1CCN(C(=O)Nc2ccc3nc(C)c(C)nc3c2)CC1`, the viability in assay [1] is 101% (inactive); in assay [2] it was 109% (inactive); in assay [3], 95.5% (inactive); in assay [4] (setting [7]), 79.6%; in assay [4] (setting [8]), 95.5%. Besides, the differential viability (reversal) in assay [4] (H69AR cells + 2 uM doxorubicin) is 15.9% (inactive). Moreover, the inhibition in assay [5] is -3.87% (inactive); in assay [6], -1.09% (inactive).
With `Cc1sc2ncnc(Oc3ccc(-n4ccnc4)cc3)c2c1C`, the viability in assay [1] was 88% (inactive); in assay [2], 102% (inactive); in assay [3], 87.2% (inactive); in assay [4] (setting [7]), 102%; in assay [4] (setting [8]) it was 87.2%. Besides, the differential viability (reversal) in assay [4] (H69AR cells + 2 uM doxorubicin) is -15.1% (inactive). The values for the inhibition in assay [5] and in assay [6] were -8.77% (inactive) and 3.27% (inactive), respectively.
Consider `CCOC(=O)C1CCCN(C(=O)c2cc3c(-c4cccc(OC)c4)nn(C)c3s2)C1` (configuration not stated), for which the viability is 115% (inactive) in assay [1]; 56.1% (inactive) in assay [2]; 13.2% (active) in assay [3]; 82.2% in assay [4] (setting [7]); 13.2% in assay [4] (setting [8]). Further, the differential viability (reversal) in assay [4] (H69AR cells + 2 uM doxorubicin) was -69% (inactive). Also, the inhibition in assay [5] is -8.13% (inactive); in assay [6] it was 1.64% (inactive).
Regarding `CCOc1cc(C(=O)Nc2c3c(nn2C(C)(C)C)CS(=O)C3)cc(OCC)c1OCC` (configuration not stated), the viability is 103% (inactive) in assay [1]; 96.7% (inactive) in assay [2]; 101% (inactive) in assay [3]; 93.7% in assay [4] (setting [7]); 101% in assay [4] (setting [8]). For the same compound, in assay [4] (H69AR cells + 2 uM doxorubicin), the differential viability (reversal) is 7.14% (inactive). Besides, the inhibition was -1.04% (inactive) in assay [5] and -7.54% (inactive) in assay [6].
With `OCC(O)CN1CCN(c2ccccc2)CC1` (configuration not stated), the viability in assay [1] was 119% (inactive); in assay [2], 100% (inactive); in assay [3], 92.9% (inactive); in assay [4] (setting [7]) it was 94.5%; in assay [4] (setting [8]), 92.9%. The differential viability (reversal) in assay [4] (H69AR cells + 2 uM doxorubicin) is -1.6% (inactive). The inhibition in assay [5] was 1.95% (inactive); in assay [6], 3.83% (inactive).
Turning to `CCOC(=O)C1CCCN(C(=O)c2sc3nc(-c4ccccc4)cn3c2C)C1` (configuration not stated), the viability in assay [1] is 112% (inactive); in assay [2] it was 89.3% (inactive); in assay [3] it was 84.9% (inactive); in assay [4] (setting [7]) it was 82.9%; in assay [4] (setting [8]), 84.9%. For the same compound, in assay [4] (H69AR cells + 2 uM doxorubicin), the differential viability (reversal) was 1.98% (inactive). The results for the inhibition in assay [5] and in assay [6] were -1.3% (inactive) and 15.9% (inactive), respectively.
For `c1ccc2c(NC3CCCC3)nnc(NC3CCCC3)c2c1`, the viability was 60% (inactive) in assay [1]; 83.1% (inactive) in assay [2]; 91.4% (inactive) in assay [3]; 89.6% in assay [4] (setting [7]); 91.4% in assay [4] (setting [8]). Further, the differential viability (reversal) in assay [4] (H69AR cells + 2 uM doxorubicin) was 1.81% (inactive). Further, the inhibition in assay [5] was -0.92% (inactive); in assay [6], -7.46% (inactive).
Turning to `O=c1c2ccccc2[nH]c(=S)n1CCN1CCC(=C(c2ccc(F)cc2)c2ccc(F)cc2)CC1`, the viability in assay [1] is 113% (inactive); in assay [2] it was 18.2% (active); in assay [3] it was 78.8% (inactive); in assay [4] (setting [7]), 83.6%; in assay [4] (setting [8]), 78.8%. In assay [4] (H69AR cells + 2 uM doxorubicin), the differential viability (reversal) is -4.72% (inactive). The inhibition is 83% (active) in assay [5] and 71% (active) in assay [6].
